Bioassay records (PubChem BioAssay)
eIF4H inh: inhibitors of RNA binding by human eIF4H. 290,000 compounds, 0.94% hits. Q15056. eIF4H fluorescence polarization binding assay. inhibition, % at 35 µM. AID 2012;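 also: calls also rest on retests at 20 µM and on dose response follow-up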
MT1-MMP act inh: blocks activation of human MT1-MMP; 360,000 compounds, 0.061% hits; P50281; GFP/RFP ratio change, % at 20 µM; HT1080 RFP-PRO-GFP cells, GFP/RFP ratio fluorescence, overnight; percent of plate control window, DMSO zero;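 active = GFP/RFP ratio change of at least 30% with cell ATP level not reduced by more than half and red fluorescence within 50% of control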
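Assay system – RFP-PRO-GFP reporter HT1080 cells · Compound dosing – single dose of 20 µM compound, 1% DMSO final · Incubation – overnight compound exposure at 37 °C · Measure – GFP/RFP fluorescence ratio · Benchmarks – DMSO wells and RFP-L50D-GFP cells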
SKN-1 block: C. elegans SKN-1 inhibition. C. elegans VP596 Pgst-4::GFP/RFP ratio, acrylamide-induced, 24 h. inhibition, % at 21.8 µM. 360,000 compounds, 0.49% hits. AID 624304;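 active = interference check ratio from 0.5 to 1.5 plus GFP to RFP signal ratio inhibition reaching or exceeding a fixed threshold, cut at about 30% in these data, passing the limit was not always enough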
MLLE-PAM2 inh: blocks PAM2 peptide binding to the PABP1 MLLE domain; P11940; GST-MLLE / FITC-PAM2 fluorescence polarization; inhibition, % at 20 µM; 360,000 compounds, 0.36% hits; AID 588489; in the data active = inhibition above about 35%, passing the limit was not always enough;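 also: plate controls were DMSO wells with GST-MLLE for no effect and wells lacking GST-MLLE protein for full effect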
Target sequence (P11940 whole entry, looked up, the tested form may be a part): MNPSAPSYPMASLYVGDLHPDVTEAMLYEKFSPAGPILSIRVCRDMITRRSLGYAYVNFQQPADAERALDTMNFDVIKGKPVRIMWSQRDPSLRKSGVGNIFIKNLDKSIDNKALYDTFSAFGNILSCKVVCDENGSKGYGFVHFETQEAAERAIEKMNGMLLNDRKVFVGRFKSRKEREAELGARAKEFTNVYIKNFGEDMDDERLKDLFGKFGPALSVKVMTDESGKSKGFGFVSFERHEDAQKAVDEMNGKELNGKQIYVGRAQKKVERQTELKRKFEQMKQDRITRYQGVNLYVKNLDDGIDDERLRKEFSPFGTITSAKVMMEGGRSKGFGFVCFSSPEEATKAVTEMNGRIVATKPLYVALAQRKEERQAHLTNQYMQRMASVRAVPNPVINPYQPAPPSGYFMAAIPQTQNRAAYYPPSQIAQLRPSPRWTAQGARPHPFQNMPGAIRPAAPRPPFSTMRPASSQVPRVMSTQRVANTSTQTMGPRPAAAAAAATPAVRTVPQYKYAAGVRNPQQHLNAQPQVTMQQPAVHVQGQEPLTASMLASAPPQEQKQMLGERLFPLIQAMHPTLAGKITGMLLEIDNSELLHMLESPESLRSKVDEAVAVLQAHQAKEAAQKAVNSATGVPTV
PABP polyA inh: blocks human PABP binding to poly(A) RNA | P11940 | fluorescence polarization | inhibition, % at 35 µM | 290,000 compounds, 1% hits | AID 2014;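 also: calls also rest on retests at 20 µM and on dose response follow-up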
Active calls of the source: *; ? = inconclusive; · = not tested or not shown; + = active, no number. This is a sample that favours compounds with a hit; in the whole collection about 1.7% have one here. Unless noted, no rule for the calls is given here.

SMILES	eIF4H inh	MT1-MMP act inh	SKN-1 block	MLLE-PAM2 inh	PABP polyA inh
Clc1nssc1=Nc1ccc(Br)cc1	3	1	94*	9	3
c1ccc(N2CC3CCc4ccccc4C3=N2)cc1 (stereo not given)	0	-1	15	0	-6
Cc1ccc2c(c1)N(CC(=O)NC1CCCC1)C(=O)c1cccnc1O2	8	-1	13	10	2
Cc1c(C(=O)O)sc2nc(CSc3ncc(C(F)(F)F)cc3Cl)[nH]c(=O)c12	12	-2	-16	-5	8
Cc1cc(NCCCN2CCOCC2)n2c(nc3ccccc32)c1C#N	80*	3	27	-13	85*
O=C1CCCC2=C1C(c1ccc(O)c(O)c1)Nc1ccc3ncccc3c12 (stereo not given)	74*	5	-3	-12	+
Cc1[nH]n(C(N)=S)c(=O)c1N=Nc1ccc(S(=O)(=O)N2CCCCCC2)cc1	-4	9	-12	40*	0
O=C1C2CC=C(Cl)CC2C(=O)N1CCCCCCN1C(=O)C2CC=C(Cl)CC2C1=O (stereo not given)	99*	-16	8	16	100*
Cc1ccc(-c2ccc(/C=N\NC(=O)c3cc4c(ccc5ccccc54)o3)o2)cc1[N+](=O)[O-]	-7	-3	-7	-3	2
COc1ccc(C(C(=O)NC2CCCCC2)N(Cc2cccs2)C(=O)Cc2c[nH]c3ccccc23)cc1 (stereo not given)	-17	-8	39*	5	0
Cn1cc(/C=C(\C#N)C(=O)Nc2ncc(Cc3ccc(Cl)cc3)s2)c2ccccc21	63*	3	3	12	+
Clc1ccc(OCCCCSc2ncccn2)cc1	127	2	91*	38*	120
Cc1ccc(C(=O)NC(=S)Nc2ccc3[nH]c(=O)[nH]c3c2)c(C)c1	-3	-1	9	38*	3
CCOC(=O)N1CCC(NS(=O)(=O)c2ccc3c(c2)oc(=O)n3C)CC1	67*	-24	-45	0	56*
O=C1C(=Cc2ccc(Br)o2)C(=O)c2ccccc21	89*	3	-2	23	6.4*
COc1cccc(CNc2ccc(S(=O)(=O)N3CCCC3)cn2)c1	·	1	3	5	·
Cc1ccc(N)c([N+](=O)[O-])c1	·	-2	7	-2	·
CCC(Oc1ccccc1)C(=O)Nc1cc(C(F)(F)F)ccc1N1CCOCC1 (stereo not given)	·	0	-3	-12	·
CN(CC(=O)Nc1ccc(F)c(F)c1)S(=O)(=O)c1cccc2cccnc12	1	2	5	-2	8
COc1ccc(NS(=O)(=O)c2cccc(C(=O)NNC(=O)c3cccn3C)c2)cc1	74*	-3	-19	-16	33
Cc1cc(C)cc(-n2c3ccc(NC(=S)NC4CCCCC4)cc3c(=O)n2C)c1	·	4	14	-47	·
O=c1[nH]c2cc3c(cc2cc1CN(Cc1nnnn1CC1CCCO1)C1CCCCC1)OCO3 (stereo not given)	24	-10	-1	72	31
CC(NC(=O)Cn1cnc2c1c(=O)n(C)c(=O)n2C)c1ccccc1 (stereo not given)	-8	2	3	0	51*
O=C1CC(c2ccccc2)Sc2nc3ccccc3n21 (stereo not given)	-2	-1	10	-36	5
Clc1ccc(CSc2ccc(-c3cccnc3)nn2)cc1	8	5	37*	2	6
SMILES	eIF4H inh	MT1-MMP act inh	SKN-1 block	MLLE-PAM2 inh	PABP polyA inh
O=C(Nc1cccc(S(=O)(=O)N2CCOCC2)c1)C1CCN(S(=O)(=O)c2ccccc2)CC1	·	-9	-12	12	·
O=C(Nc1ccccc1)Nc1sccc1-c1nc2ccccc2s1	28	4	23	-70	4
O=C(Nc1cccc(Cl)c1)Nc1csc([N+](=O)[O-])c1	-6	-12	-11	-5	10
NC(N)=Nc1ccc(C=C2C=Cc3ccccc32)cc1	·	-5	-1	-4	·
C[C@@]12C(=O)NCC(=O)N1[C@@H]1c3cc(Br)ccc3OC[C@@H]1[C@@H]2c1ccccc1	·	1	3	-12	·
Cc1ccc(Nc2nc(CSc3nnc(-c4cccs4)o3)cs2)cc1	-9	2	35*	-65	-3
O=C(COc1ccccc1C(=O)N/N=C\c1ccc(O)c(O)c1)N/N=C/c1ccc(O)c(O)c1	74*	-3	7	5	42*
COc1ccc(N=Cc2cc(Cc3ccccc3Cl)cc([N+](=O)[O-])c2O)cc1OC	?	13	38*	-84	2
Cc1ccc(C(=O)NNC(=O)c2ccncc2)cc1C	-7	3	7	-1	-6
O=C(Nc1ccc(Br)cc1)Nn1cnnc1	-6	5	-6	1	4
N#CC1=C(N)n2c(s/c(=C\c3cccs3)c2=O)=C(C#N)C1c1cccs1 (stereo not given)	60	-102	9	-23	-2
Oc1c(Br)cc(Br)cc1C=Nc1cccnc1	32	-7	10	39*	31
CCCC1C(c2ccc(OC)cc2)C(C#N)(C#N)C2(C#N)CC1(N)NC2=O (stereo not given)	58	-4	-16	0	42*
CC(O)Cn1ccccc1=N (stereo not given)	83*	2	3	1	73*
Cc1ccc([N+](=O)[O-])cc1NC(=O)Nc1cccc(F)c1	0	-2	2	8	0
Cc1ccc(CNC(=O)Cn2cnc(C(=O)Nc3ccc(C)c(C)c3)n2)o1	·	3	12	12	·
CC(=O)Nc1ccc(C(=O)CSc2ncn(-c3ccccc3)n2)cc1	-6	-1	31	41*	3
O=C1CCCC(O)=C1N=Nc1ccc(C(=O)O)cc1	102*	61	18	21	79*
COc1cccc(CC2CC(=O)N(c3ccc4c(C)cc(=O)oc4c3)C2=O)c1 (stereo not given)	-2	3	5	12	15
Cc1cc(SCC(=O)NC(=O)NCc2ccco2)nc2ccccc12	-6	-2	3	7	13
COC(=O)c1cc(F)c(-n2cncn2)c(F)c1	1	-5	-29	8	2
C=CCNC(=O)CN1C(=O)CSc2ccc(S(=O)(=O)N3CCOCC3)cc21	·	-1	-8	0	·
CC1(C)CC(=O)C2=C(C1)Nc1ccccc1NC2c1ccccc1F (stereo not given)	3	-1	7	48*	20
Clc1ccc(OCCSc2ncccn2)c(Br)c1	2	2	53*	0	2
CC(C)CNC1=CC(=O)CC(c2ccco2)C1 (stereo not given)	108*	9	-8	6	92*
SMILES	eIF4H inh	MT1-MMP act inh	SKN-1 block	MLLE-PAM2 inh	PABP polyA inh
CCN(CC)C(=O)[C@H]1CC(CC(=O)NCc2ccc(OC)c(OC)c2)C(=O)N2CCc3c([nH]c4ccc(OC)cc34)[C@]12C (stereo not given in full)	·	0	9	-3	·
CCOC(=O)c1ccc(N2N=C(C)/C(=C/C=C/c3ccco3)C2=O)cc1	?	-1	9	5	3.0*
COc1ccc(CNC(=O)c2ccc(S(=O)(=O)NCc3ccco3)cc2)cc1	·	5	5	-6	·
O=C(Cn1nnc(-c2cc(C(F)(F)F)cc(C(F)(F)F)c2)n1)NNC(=S)Nc1ccc(Cl)cc1	14	-1	3	41*	2
Cc1cc(C)c2c(=O)c(C#N)coc2c1	-8	0	-6	39*	-10
COC(=O)C1=C(C)N(Cc2ccccc2)C(=NCC2CC2)N[C@H]1c1ccccc1	·	-4	16	-78	·
